Reference: ChEMBL document CHEMBL4052590, “Anti-Osteoporotic Activity of Harpagoside by Upregulation of the BMP2 and Wnt Signaling Pathways in Osteoblasts and Suppression of Differentiation in Osteoclasts” (J Nat Prod, 2017)
Calls of active or inactive are those of the source. The rule behind the calls is not given here.

Key:
Mus musculus [1] = assay: Effect on osteocalcin level in serum of OVX-induced bone loss ICR mouse model at 5 mg/kg, po for 12 weeks by ELISA (reference value: 176.9 +/- 4.7 ng/ml); type: functional
Mus musculus [2] = assay: Effect on alkaline phosphatase activity in serum of OVX-induced bone loss ICR mouse model at 2 mg/kg, po for 12 weeks using p-NPP as substrate (reference value: 84.9 +/- 4.2 U/L); type: functional
Mus musculus [3] = assay: Effect on calcium level in serum of OVX-induced bone loss ICR mouse model at 2 mg/kg, po for 12 weeks by ELISA (reference value: 9.3 +/- 0.3 mg/dl); type: functional
Mus musculus [4] = assay: Effect on C-terminal telopeptide level in serum of OVX-induced bone loss ICR mouse model at 10 mg/kg, po for 12 weeks by ELISA (reference value: 95.7 +/- 3.8 ng/ml); type: functional
Osteoclast [5] = assay: Inhibition of RANKL/M-CSF-induced osteoclast differentiation in mouse bone marrow-derived osteoclasts assessed as downregulation of TRAP protein expression up to 4 uM after 48 hrs by Western blot analysis; type: functional, cell-based
In short: (§1)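 Mouse bone marrow cells were taken from 4-week-old mice and primed 24 h in 30 ng/mL M-CSF. They were then given 100 ng/mL RANKL plus 30 ng/mL M-CSF, with or without compound, for 48 h. Lysates were made in boiling SDS buffer and quantified by BCA. 40–50 μg was run on SDS-PAGE and immunoblotted on PVDF with β-actin reference and ECL read-out.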

Mus musculus [6] = assay: Effect on […] level in serum of OVX-induced bone loss ICR mouse model at 2 mg/kg, po for 12 weeks by ELISA (reference value: 8.2 +/- 0.4 mg/dl); type: functional
Osteoclast [7] = assay: Inhibition of RANKL/M-CSF-induced osteoclast differentiation in mouse bone marrow-derived osteoclasts assessed as downregulation of NFATc1 protein expression up to 4 uM after 48 hrs by Western blot analysis; type: functional, cell-based; in short: as §1
Mus musculus [8] = species: Mus musculus; assay: Activation of Wnt signaling pathway in mouse MC3T3-E1 cells assessed as increase in Runx2 mRNA expression after 48 hrs in presence of ascorbic acid and beta-glycerophosphate by real-time PCR analysis; type: cell-based
Mus musculus [9] = assay: Anti-osteoporotic activity in ovariectomized ICR mouse assessed as increase in trabecular number in femur at 2 to 10 mg/kg, po after 12 weeks by microcomputed tomography; type: functional, organism-based
MC3T3-E1 [10] = assay: Upregulation of beta-catenin protein expression in mouse MC3T3-E1 cells after 48 hrs in presence of ascorbic acid and beta-glycerophosphate by Western blot analysis; type: functional, cell-based
MC3T3-E1 [11] = assay: Decrease in RANKL mRNA expression in mouse MC3T3-E1 cells at up to 4 uM after 48 hrs in presence of ascorbic acid and beta-glycerophosphate by real-time PCR analysis; type: functional, cell-based
MC3T3-E1 [12] = assay: Upregulation of OPG protein expression in mouse MC3T3-E1 cells up to 4 uM after 48 hrs in presence of ascorbic acid and beta-glycerophosphate by Western blot analysis; type: functional, cell-based
Mus musculus [13] = assay: Effect on C-terminal telopeptide level in serum of OVX-induced bone loss ICR mouse model at 5 mg/kg, po for 12 weeks by ELISA (reference value: 95.7 +/- 3.8 ng/ml); type: functional
MC3T3-E1 [14] = assay: Induction of OCN mRNA expression in mouse MC3T3-E1 cells up to 4 uM after 48 hrs in presence of ascorbic acid and beta-glycerophosphate by real-time PCR analysis
Mus musculus [15] = assay: Anti-osteoporotic activity in po dosed OVX-induced bone loss ICR mouse model assessed as increase in bone mineral density administered for 12 weeks by microcomputed tomography; type: functional, organism-based
MC3T3-E1 [16] = assay: Increase in OPG mRNA expression in mouse MC3T3-E1 cells up to 4 uM after 48 hrs in presence of ascorbic acid and beta-glycerophosphate by real-time PCR analysis; type: functional, cell-based
In short: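 MC3T3-E1 cells stimulated with 400 μM ascorbic acid and 5 mM β-glycerophosphate, with or without compound, 48 h. TRIzol RNA, real-time RT-PCR: 40 cycles of 95 °C 20 s, 56 °C 20 s, 72 °C 30 s. Ct of each transcript […] β-actin Ct, expressed relative to control samples.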

Mus musculus [17] = assay: Effect on calcium level in serum of OVX-induced bone loss ICR mouse model at 10 mg/kg, po for 12 weeks by ELISA (reference value: 9.3 +/- 0.3 mg/dl); type: functional
Mus musculus [18] = species: Mus musculus; assay: Activation of Wnt signaling pathway in mouse MC3T3-E1 cells assessed as increase in Runx2 protein expression up to 4 uM after 48 hrs in presence of ascorbic acid and beta-glycerophosphate by Western blot analysis; type: cell-based
In short: (§2)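 MC3T3-E1 cells given 400 μM ascorbic acid plus 5 mM β-glycerophosphate, exposed to test compound or not for 48 h. Lysed in boiling SDS sample buffer, protein measured by BCA. 40−50 μg of lysate run on 8% or 10% SDS-PAGE and transferred to PVDF. Blocked in 5% milk, probed with primary antibodies for 3 h at room temperature or overnight at 4 °C, detected by ECL.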

Mus musculus [19] = assay: Anti-osteoporotic activity in po dosed OVX-induced bone loss ICR mouse model assessed as decrease in trabecular bone destruction in femur administered for 12 weeks by microcomputed tomography; type: functional, organism-based
Mus musculus [20] = assay: Anti-osteoporotic activity in ovariectomized ICR mouse assessed as suppression of changes in structure model index levels in femur at 2 to 10 mg/kg, po after 12 weeks by microcomputed tomography; type: functional, organism-based
[21] = Cytotoxicity against mouse MC3T3-E1 cells assessed as cell viability up to 4 uM after 72 hrs by MTT assay; type: cell-based; conditions: read-out: Activity
In short: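 MC3T3-E1 cells (1 × 10^4 cells/mL) exposed to a range of concentrations for 72 h at 37 °C, 5% CO2. MTT added (500 μg/mL final) for 4 h, formazan dissolved in DMSO, A570 read. Viability given as % of solvent control; IC50 by nonlinear regression of % survival versus concentration.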

MC3T3-E1 [22] = assay: Antiosteoporotic activity in mouse MC3T3-E1 cells assessed as increase in alkaline phosphatase activity after 4 days using pNPP as substrate in presence of ascorbic acid and beta-glycerophosphate by colorimetric assay; type: functional, cell-based
In short: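 MC3T3-E1 cells (2 × 10^4 cells/mL) in osteogenic medium (400 μM ascorbic acid, 5 mM β-glycerophosphate) with or without compound for 4 days. Fixed in 70% ethanol, lysed in Tris/0.1% Triton X-100 pH 7.5. ALP read as p-NPP to p-nitrophenol at 405 nm; protein by Bradford.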

Mus musculus [23] = assay: Effect on TRAP activity in serum of OVX-induced bone loss ICR mouse model at 10 mg/kg, po for 12 weeks (reference value: 19.8 +/- 1.0 U/L); type: functional
Mus musculus [24] = assay: Effect on calcium level in serum of OVX-induced bone loss ICR mouse model at 5 mg/kg, po for 12 weeks by ELISA (reference value: 9.3 +/- 0.3 mg/dl); type: functional
MC3T3-E1 [25] = assay: Downregulation of DKK1 protein expression in mouse MC3T3-E1 cells up to 4 uM after 48 hrs in presence of ascorbic acid and beta-glycerophosphate by Western blot analysis; type: functional, cell-based; in short: as §2

Molecule C[C@]1(OC(=O)/C=C/c2ccccc2)C[C@@H](O)[C@]2(O)C=CO[C@@H](O[C@@H]3O[C@H](CO)[C@@H](O)[C@H](O)[C@H]3O)[C@@H]21 [HARPAGOSIDE] has an Activity (Mus musculus [1]) of 162.7 ng/mL, an Activity (Mus musculus [2]) of 78.5 U/L and an Activity (Mus musculus [3]) of 9.3 mg/dL. The Activity (Mus musculus [4]) was 80.7 ng/mL, the inhibition (Osteoclast [5]) was “Active” and the Activity (Mus musculus [6]) was 7.9 mg/dL. The inhibition (Osteoclast [7]) was “Active”, the Activity (Mus musculus [8]) was “Dose-dependent effect” and the Activity (Mus musculus [9]) was “Active”. For the same molecule, the Activity (MC3T3-E1 [10]) was “Dose-dependent effect”, the Activity (MC3T3-E1 [11]) was “Active” and the Activity (MC3T3-E1 [12]) was “Active”. The Activity (Mus musculus [13]) was 85.9 ng/mL, the Activity (MC3T3-E1 [14]) was “Active” and the Activity (Mus musculus [15]) was “Dose-dependent effect”. For the same molecule, the Activity (MC3T3-E1 [16]) was “Active”, the Activity (Mus musculus [17]) was 10.3 mg/dL and the Activity (Mus musculus [18]) was “Active”. The Activity (Mus musculus [19]) was “Dose-dependent effect”, the Activity (Mus musculus [20]) was “Active” and the viability at 72 h [21] was greater than 90%. For the same molecule, the Activity (MC3T3-E1 [22]) was “Dose-dependent effect”, the Activity (Mus musculus [23]) was 7.7 U/L and the Activity (Mus musculus [24]) was 9.6 mg/dL. The Activity (MC3T3-E1 [25]) was “Active”.
